# Source: ChEMBL document CHEMBL1143772, “Samarium(II) promoted stereoselective synthesis of antiproliferative cis-beta-alkoxy-gamma-alkyl-gamma-lactones” (2007)
# Legend:
# Format in all cases: functional
# A2780 = experiment: Antiproliferative activity against human A2780 cells after 48 hrs by SRB assay; settings: A2780, 48 h; for CC50: read-out: LC50 (the source's name)
# How it was run: (§1)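 NCI protocol, SRB read-out after 48 h continuous drug exposure; top test concentration 100 µM. A dose–response curve gives percentage growth (PG). GI50, TGI and LC50 are the concentrations at PG +50, 0 and −50. Values in µM, means of two to four experiments with standard deviation.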
# SW1573 = experiment: Antiproliferation activity against human SW1573 cells after 48 hrs by SRB assay; settings: SW1573, 48 h; how it was run: as §1
# WiDr = experiment: Antiproliferation activity against human WiDr cells after 48 hrs by SRB assay; settings: for CC50: read-out: LC50 (the source's name); how it was run: as §1
Structure (SMILES),GI50 (A2780) [µM],GI50 (SW1573) [µM],LC50 (concentration giving 50% net cell kill) (SW1573) [µM],TGI (SW1573) [µM],GI50 (WiDr) [µM],TGI (A2780) [µM],CC50 (A2780) [µM],TGI (WiDr) [µM],CC50 (WiDr) [µM]
CCCCCCC[C@H]1OC(=O)C[C@H]1OC1C=CCCC1 (some centres not stated),84,23,95,49,–,–,–,–,–
CCCCCCC[C@H]1OC(=O)C[C@H]1OCc1ccccc1,63,52,–,–,44,–,–,–,–
CCCCCCC[C@H]1OC(=O)C[C@H]1OC1CCCCC1,16,18,71,36,16,31,61,33,71
C=CC(CCCCC)O[C@@H]1CC(=O)O[C@@H]1CCCCCCC (some centres not stated),19,27,96,78,27,42,88,81,97
C#CC(CCCCCCC)O[C@@H]1CC(=O)O[C@@H]1CCCCCCC (some centres not stated),22,32,97,83,32,51,80,86,–
C=CCC(C)O[C@@H]1CC(=O)O[C@@H]1CCCCCCC (some centres not stated),48,33,–,83,39,–,–,–,–
